Assay results taken from ChEMBL document CHEMBL2057147, “Synthesis and in vitro antitumor activity of novel scopoletin derivatives” (Bioorg Med Chem Lett, 2012).
Calls of active or inactive are those of the source. The calls are words filed in the database; no cut-off is given here.

How the values were obtained:
MDA-MB-231 [1] = test: Antiproliferative activity against human MDA-MB-231 cells after 72 hrs by crystal violet staining method; assay type: functional, cell-based; conditions: for IC50: MDA-MB-231, 72 h
Summary of the method: (§1)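 Cells seeded at a known number in 96-well plates and exposed to increasing compound concentrations for 72 h; IC50 taken from the concentration–growth-inhibition data.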

MCF7 [2] = test: Antiproliferative activity against human MCF7 cells after 72 hrs by crystal violet staining method; assay type: functional, cell-based; conditions: for IC50: MCF7, 72 h; summary of the method: as §1
HT-29 [3] = test: Antiproliferative activity against human HT-29 cells after 72 hrs by crystal violet staining method; assay type: functional, cell-based; conditions: for IC50: HT-29, 72 h; summary of the method: as §1
MDA-MB-231 [4] = test: Antiproliferative activity against human MDA-MB-231 cells at 20 uM after 72 hrs by crystal violet staining method relative to control; assay type: functional
Summary of the method: (§2)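 Single-concentration growth inhibition in MCF-7 and MDA-MB 231 cells at 10 and 20 µM after 72 h, given as corrected treated/control percentage (T/C_corr %).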

MCF7 [5] = test: Antiproliferative activity against human MCF7 cells at 20 uM after 72 hrs by crystal violet staining method relative to control; assay type: functional; summary of the method: as §2
MDA-MB-231 [6] = test: Induction of apoptosis in human MDA-MB-231 cells assessed as caspase3 activation at 10 uM after 24 hrs by fluorescence detection assay; assay type: functional, cell-based
MDA-MB-231 [7] = test: Ratio of scopoletin IC50 to compound IC50 for human MDA-MB-231 cells; assay type: functional
MDA-MB-231 [8] = test: Cytostatic activity against human MDA-MB-231 cells at 20 uM after 72 hrs by crystal violet staining method relative to control; assay type: functional; summary of the method: as §2
U2OS = test: Induction of apoptosis in human U2OS cells assessed as caspase3 activation at 10 uM after 24 hrs by fluorescence detection assay; assay type: functional, cell-based
MCF7 [9] = test: Cytostatic activity against human MCF7 cells at 20 uM after 72 hrs by crystal violet staining method relative to control; assay type: functional; summary of the method: as §2
HT-29 [10] = test: Ratio of scopoletin IC50 to compound IC50 for human HT-29 cells; assay type: functional
MCF7 [11] = test: Ratio of scopoletin IC50 to compound IC50 for human MCF7 cells; assay type: functional
HT-29 [12] = test: Antiproliferative activity against human HT-29 cells at 1.25 to 20 uM up to 144 hrs by crystal violet staining method; assay type: functional, cell-based
Summary of the method: (§3)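 Time course at 1.25, 2.5, 5, 10 and 20 µM, with growth inhibition read as corrected treated/control percentage (T/C_corr %) at several incubation times over about 140 h.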

MCF7 [13] = test: Antiproliferative activity against human MCF7 cells at 1.25 to 20 uM up to 144 hrs by crystal violet staining method; assay type: functional, cell-based; summary of the method: as §3
MDA-MB-231 [14] = test: Cytocidal activity against human MDA-MB-231 cells at 20 uM after 72 hrs by crystal violet staining method relative to control; assay type: functional; summary of the method: as §2
MCF7 [15] = test: Cytocidal activity against human MCF7 cells at 20 uM after 72 hrs by crystal violet staining method relative to control; assay type: functional; summary of the method: as §2
MCF7 [16] = test: Cytocidal activity against human MCF7 cells at 10 uM after 72 hrs by crystal violet staining method; assay type: functional, cell-based; summary of the method: as §2
MDA-MB-231 [17] = test: Cytocidal activity against human MDA-MB-231 cells at 10 uM after 72 hrs by crystal violet staining method; assay type: functional, cell-based; summary of the method: as §2

SMILES | IC50 (MDA-MB-231 [1]) | IC50 (MCF7 [2]) | IC50 (HT-29 [3]) | T/C (MDA-MB-231 [4]) | T/C (MCF7 [5]) | further results
COc1cc2ccc(=O)oc2cc1O [SCOPOLETIN] | > 100 µM | > 100 µM | > 100 µM | – | – | –
COc1ccccc1NC(=O)COc1cc2oc(=O)c(NC(C)=O)cc2cc1OC | 14.7 µM | 17.9 µM | 19.1 µM | <50% | <50% | –
COc1cc2cc(NC(C)=O)c(=O)oc2cc1OCC(=O)Nc1ccc(C)cc1 | 13.9 µM | 19 µM | > 20 µM | <50% | <50% | –
COc1cc2cc(NC(C)=O)c(=O)oc2cc1OCC(=O)Nc1ccc(C(C)(C)C)cc1 | 4.5 µM | 3.9 µM | 4.3 µM | – | – | Activity (MDA-MB-231 [6]): inactive; Ratio IC50 (MDA-MB-231 [7]): 12; T/C (MDA-MB-231 [8]): 0%; Activity (U2OS): inactive; T/C (MCF7 [9]): 0%; Ratio IC50 (HT-29 [10]): 12; Ratio IC50 (MCF7 [11]): 12; Activity (HT-29 [12]): Active; Activity (MCF7 [13]): Active
COc1cc2cc(NC(C)=O)c(=O)oc2cc1OCC(=O)Nc1ccc(F)cc1 | – | – | – | – | – | Activity (MDA-MB-231 [1]): Active; Activity (MCF7 [2]): Active; Activity (HT-29 [3]): Active
O=c1[nH]cc(F)c(=O)[nH]1 [FLUOROURACIL] | – | 4.7 µM | – | – | – | –
COc1cc2ccc(=O)oc2cc1OCC(=O)Nc1ccc(C(C)(C)C)cc1 | 8.1 µM | 10.1 µM | 19.6 µM | – | – | T/C (MDA-MB-231 [14]): <0%; T/C (MCF7 [15]): <0%
COc1cc2ccc(=O)oc2cc1OCC(=O)Nc1ccc(Cl)cc1 | 19.3 µM | 19.5 µM | 18.1 µM | <50% | <50% | –
COc1cc2cc(NC(C)=O)c(=O)oc2cc1OCC(=O)Nc1ccc(Cl)cc1 | – | – | – | – | – | Activity (MDA-MB-231 [1]): Active; Activity (MCF7 [2]): Active; Activity (HT-29 [3]): Active
COc1cc2ccc(=O)oc2cc1OCC(=O)Nc1ccc(F)c(Cl)c1 | 6.3 µM | 6.5 µM | 7.6 µM | <50% | <50% | Ratio IC50 (MDA-MB-231 [7]): 12; Activity (MCF7 [16]): Active; Ratio IC50 (HT-29 [10]): 12; Ratio IC50 (MCF7 [11]): 12; Activity (MDA-MB-231 [17]): Active
COc1ccc(NC(=O)COc2cc3oc(=O)c(NC(C)=O)cc3cc2OC)cc1OC | 8.4 µM | 14.9 µM | > 20 µM | <50% | <50% | –
COc1cc2cc(NC(C)=O)c(=O)oc2cc1OCC(=O)Nc1cccc(C(C)=O)c1 | – | – | – | – | – | Activity (MDA-MB-231 [1]): Active; Activity (MCF7 [2]): Active; Activity (HT-29 [3]): Active
